Counter-ions that a name gives are not always drawn. Blank lines part the entries; values can stand above or below the molecule they belong to.
Tests used:
KB = experiment: Cytotoxicity against human KB cells after 72 hrs by SRB assay; assay type: functional, cell-based
[1] = Solubility of the compound in water; assay type: physicochemical; settings: buffer
LoVo = experiment: Cytotoxicity against human LoVo cells after 72 hrs by SRB assay; assay type: functional, cell-based
In short: (§1)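 IC50 is the compound concentration giving 50% inhibition of cell proliferation. It was determined on normal mouse BALB/3T3 fibroblasts and on human A549, MCF-7 and LoVo cancer lines, with doxorubicin hydrochloride and DiMIQ as reference compounds.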

[2] = Ratio of IC50 for compound to ratio of IC50 for DiMIQ for BALB mouse 3T3 cells; assay type: cell-based; settings: read-out: Ratio IC50
MCF7 = experiment: Cytotoxicity against human MCF7 cells after 72 hrs by SRB assay; assay type: functional, cell-based; settings: MCF7, 72 h; in short: as §1
A549 = experiment: Cytotoxicity against human A549 cells after 72 hrs by SRB assay; assay type: functional, cell-based; settings: A549, 72 h; in short: as §1
[3] = system: Lewis lung carcinoma cell line; experiment: Antineoplastic activity against mouse LLC cells xenografted in C57BL/6 mouse assessed as tumor growth inhibition at 30 mg/kg/day, ip administered on day 9 to day 12 of tumor implantation measured on day 21; assay type: functional; settings: route intraperitoneal, read-out: TGI
In short: (§2)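 Mice bore Lewis lung carcinoma (LLC) inoculated subcutaneously and received test agents intraperitoneally at 15–50 mg kg⁻¹ day⁻¹ from day 9 or day 10. A single 100 mg/kg cyclophosphamide dose was the cytostatic control. Tumor growth was followed as the group median, and TGI% was calculated from medians versus untreated controls. Significance was tested by nonparametric Kruskal–Wallis multiple comparison, p < 0.05.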

[4] = system: Lewis lung carcinoma cell line; experiment: Antineoplastic activity against mouse LLC cells xenografted in C57BL/6 mouse assessed as tumor growth inhibition at 15 mg/kg/day, ip administered on day 9 to day 13 of tumor implantation measured on day 18; assay type: functional; settings: route intraperitoneal, read-out: TGI; in short: as §2
[5] = Octanol-water partition coefficient, log P of the compound in citric buffer at pH 2.5 by spectrophotometric analysis; assay type: physicochemical
In short: (§3)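 Octanol–water partitioning, with log P defined as log(C_octanol/C_water). Compound in the aqueous phase was measured spectrophotometrically, and octanol content was obtained by subtracting the supernatant concentration from the total. Values are the mean of two independent experiments, each run in triplicate.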

[6] = system: Lewis lung carcinoma cell line; experiment: Antineoplastic activity against mouse LLC cells xenografted in C57BL/6 mouse assessed as tumor growth inhibition at 15 mg/kg/day, ip administered on day 9 to day 13 of tumor implantation measured on day 11; assay type: functional; settings: route intraperitoneal, read-out: TGI; in short: as §2
[7] = system: Lewis lung carcinoma cell line; experiment: Antineoplastic activity against mouse LLC cells xenografted in C57BL/6 mouse assessed as tumor growth inhibition at 30 mg/kg/day, ip administered on day 9 to day 12 of tumor implantation measured on day 11; assay type: functional; settings: route intraperitoneal, read-out: TGI; in short: as §2
[8] = system: Lewis lung carcinoma cell line; experiment: Antineoplastic activity against mouse LLC cells xenografted in C57BL/6 mouse assessed as tumor growth inhibition at 15 mg/kg/day, ip administered on day 9 to day 13 of tumor implantation measured on day 23; assay type: functional; settings: route intraperitoneal, read-out: TGI; in short: as §2
Mus musculus [9] = experiment: Toxicity in C57BL/6 mouse xenografted with mouse LLC cells assessed as body weight loss at 15 mg/kg/day, ip administered on day 9 to day 13 of tumor implantation; assay type: organism-based; design: route intraperitoneal; settings: in vivo
In short: (§4)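 Body weight was tracked in C57BL/6 mice bearing subcutaneously inoculated LLC during therapy given daily from day 9 to day 13. A single 100 mg/kg dose of cyclophosphamide served as the cytostatic control group.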

[10] = system: Lewis lung carcinoma cell line; experiment: Antineoplastic activity against mouse LLC cells xenografted in C57BL/6 mouse assessed as tumor growth inhibition at 15 mg/kg/day, ip administered on day 9 to day 13 of tumor implantation measured on day 14; assay type: functional; settings: route intraperitoneal, read-out: TGI; in short: as §2
Mus musculus [11] = experiment: Toxicity in C57BL/6 mouse xenografted with mouse LLC cells assessed as body weight loss at 30 mg/kg/day, ip administered on day 9 to day 12 of tumor implantation; assay type: organism-based; design: route intraperitoneal; settings: in vivo
In short: (§5)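 Mouse Lewis lung carcinoma (LLC) cells inoculated sc into mice. Daily dosing from day 9: 15 mg kg⁻¹ day⁻¹ through day 13 or 30 mg kg⁻¹ day⁻¹ through day 12; 25 or 50 mg kg⁻¹ day⁻¹ through day 13. Route is given as ip in tables and text but sc in figure legends. Body weight monitored for loss alongside tumor growth. Single 100 mg/kg cyclophosphamide dose as cytostatic control.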

[12] = system: Lewis lung carcinoma cell line; experiment: Antineoplastic activity against mouse LLC cells xenografted in C57BL/6 mouse assessed as tumor growth inhibition at 30 mg/kg/day, ip administered on day 9 to day 12 of tumor implantation measured on day 23; assay type: functional; settings: route intraperitoneal, read-out: TGI; in short: as §2
[13] = system: Lewis lung carcinoma cell line; experiment: Antineoplastic activity against mouse LLC cells xenografted in C57BL/6 mouse assessed as tumor growth inhibition at 30 mg/kg/day, ip administered on day 9 to day 12 of tumor implantation measured on day 14; assay type: functional; settings: route intraperitoneal, read-out: TGI; in short: as §2
Mus musculus [14] = experiment: Toxicity in C57BL/6 mouse xenografted with mouse LLC cells at 15 mg/kg/day, ip administered on day 9 to day 13 of tumor implantation; assay type: organism-based; design: route intraperitoneal; settings: in vivo; in short: as §5
[15] = Octanol-water partition coefficient, log P of the compound in PBS buffer at pH 7.4 by spectrophotometric analysis; assay type: physicochemical; in short: as §3
Mus musculus [16] = experiment: Toxicity in C57BL/6 mouse xenografted with mouse LLC cells at 30 mg/kg/day, ip administered on day 9 to day 12 of tumor implantation; assay type: organism-based; design: route intraperitoneal; settings: in vivo; in short: as §5
[17] = system: Lewis lung carcinoma cell line; experiment: Antineoplastic activity against mouse LLC cells xenografted in C57BL/6 mouse assessed as tumor growth inhibition at 15 mg/kg/day, ip administered on day 9 to day 13 of tumor implantation measured on day 16; assay type: functional; settings: route intraperitoneal, read-out: TGI; in short: as §2
Mus musculus [18] = experiment: Toxicity in C57BL/6 mouse xenografted with mouse LLC cells assessed as body weight loss at 30 mg/kg/day, sc administered on day 9 to day 12 of tumor implantation; assay type: organism-based; design: route subcutaneous; settings: in vivo; in short: as §5
[19] = Toxicity in human erythrocytes assessed as hemolysis at 0.3 mM after 30 mins by spectrophotometric analysis; assay type: cell-based, Erythrocyte; settings: read-out: Activity
In short: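 Human erythrocyte suspension under isotonic conditions (pH 7.4, hematocrit 50%). Compound added across a concentration series and incubated 30 min at 37 °C before hemolysis was scored. Mean ± SD of three individual determinations. Statistics by Mann–Whitney U test, p < 0.05.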

Mus musculus [20] = experiment: Toxicity in C57BL/6 mouse xenografted with mouse LLC cells assessed as body weight loss at 15 mg/kg/day, sc administered on day 9 to day 13 of tumor implantation; assay type: organism-based; design: route subcutaneous; settings: in vivo; in short: as §4
[21] = system: Lewis lung carcinoma cell line; experiment: Antineoplastic activity against mouse LLC cells xenografted in C57BL/6 mouse assessed as tumor growth inhibition at 30 mg/kg/day, ip administered on day 9 to day 12 of tumor implantation measured on day 18; assay type: functional; settings: route intraperitoneal, read-out: TGI; in short: as §2
Mus musculus [22] = experiment: Toxicity in C57BL/6 mouse xenografted with mouse LLC cells assessed as body weight loss at 50 mg/kg/day, sc administered on day 9 to day 13 of tumor implantation; assay type: organism-based; design: route subcutaneous; settings: in vivo; in short: as §5
[23] = system: Lewis lung carcinoma cell line; experiment: Antineoplastic activity against mouse LLC cells xenografted in C57BL/6 mouse assessed as tumor growth inhibition at 30 mg/kg/day, ip administered on day 9 to day 12 of tumor implantation measured on day 16; assay type: functional; settings: route intraperitoneal, read-out: TGI; in short: as §2
[24] = Dissociation constant, pKa of the compound in PBS buffer at 5 uM at pH 2 to 10 by UV-spectrophotometric analysis; assay type: physicochemical
In short: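 UV spectrophotometric titration at a final compound concentration of 5 μM. At this concentration the absorbance–concentration relationship stayed linear. pKa was read from spectral changes across pH.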

[25] = system: Lewis lung carcinoma cell line; experiment: Antineoplastic activity against mouse LLC cells xenografted in C57BL/6 mouse assessed as tumor growth inhibition at 15 mg/kg/day, ip administered on day 9 to day 13 of tumor implantation measured on day 21; assay type: functional; settings: route intraperitoneal, read-out: TGI; in short: as §2

solubility [1]: soluble
Structure (SMILES): Cc1c2c3cc(NC(=O)[C@@H](N)Cc4cnc[nH]4)ccc3nc-2n(C)c2ccccc12.Cl
IC50 (KB): 3460 nM

solubility [1]: soluble
Structure (SMILES): Cc1c2c3cc(NC(=O)[C@H](N)Cc4cnc[nH]4)ccc3nc-2n(C)c2ccccc12.Cl
IC50 (KB): 4850 nM

solubility [1]: soluble
Structure (SMILES): Cc1c2c3cc(NC(=O)CNC(=O)[C@@H](N)Cc4cnc[nH]4)ccc3nc-2n(C)c2ccccc12.Cl
IC50 (KB): 3640 nM

Structure (SMILES): Cc1c2ccccc2nc2c1c1cc(NC(=O)[C@@H]3CCCN3)ccc1n2C
IC50 (KB): 4390 nM

Structure (SMILES): Cc1c2ccccc2nc2c1c1cc(NC(=O)[C@@H](N)Cc3cnc[nH]3)ccc1n2C
IC50 (KB): 5960 nM

Structure (SMILES): Cc1c2ccccc2nc2c1c1cc(NC(=O)[C@@H](N)CO)ccc1n2C
IC50 (KB): 5960 nM

solubility [1]: soluble
Structure (SMILES): Cc1c2c3cc(NC(=O)[C@@H]4CCCN4C(=O)CN)ccc3nc-2n(C)c2ccccc12.Cl.Cl
IC50 (KB): 700 nM
IC50 (LoVo): 440 nM
selectivity ratio [2]: 5
IC50 (MCF7): 1130 nM
IC50 (A549): 860 nM

solubility [1]: soluble
Structure (SMILES): Cc1c2c3cc(NC(=O)[C@H]4CCCN4)ccc3nc-2n(C)c2ccccc12.Cl.Cl
IC50 (KB): 730 nM
IC50 (LoVo): 620 nM
selectivity ratio [2]: 5
IC50 (MCF7): 600 nM
IC50 (A549): 320 nM

solubility [1]: soluble
Structure (SMILES): Cc1c2c3cc(NC(=O)[C@@H]4CCCN4C(=O)[C@@H]4CCCN4)ccc3nc-2n(C)c2ccccc12.Cl.Cl
IC50 (KB): 560 nM
IC50 (LoVo): 360 nM
selectivity ratio [2]: 5
IC50 (MCF7): 960 nM
IC50 (A549): 540 nM

logP [5]: -1.9
solubility [1]: soluble
logD [15]: 0.6
pKa at 5 µM [24]: 7.2
Structure (SMILES): Cc1c2c3cc(NC(=O)CN)ccc3nc-2n(C)c2ccccc12.Cl.Cl
inhibition in vivo at 30 mg/kg/day [3]: 13.5%
IC50 (KB): 670 nM
inhibition in vivo at 15 mg/kg/day [4]: 0%
IC50 (LoVo): 880 nM
inhibition in vivo at 15 mg/kg/day [6]: 42.4%
inhibition in vivo at 30 mg/kg/day [7]: 50.1%
selectivity ratio [2]: 5
inhibition in vivo at 15 mg/kg/day [8]: 25.8%
Activity (Mus musculus [9]): <= 15%
IC50 (MCF7): 1450 nM
inhibition in vivo at 15 mg/kg/day [10]: 47.4%
Activity (Mus musculus [11]): <= 15%
inhibition in vivo at 30 mg/kg/day [12]: 19.7%
inhibition in vivo at 30 mg/kg/day [13]: 54.7%
Activity (Mus musculus [14]): Toxic
Activity (Mus musculus [16]): Toxic
IC50 (A549): 1310 nM
inhibition in vivo at 15 mg/kg/day [17]: 23.9%
Activity (Mus musculus [18]): <= 15%
hemolysis at 0.5 h, 300 µM [19]: 42.5%
Activity (Mus musculus [20]): <= 15%
inhibition in vivo at 30 mg/kg/day [21]: 14.3%
Activity (Mus musculus [22]): <= 15%
inhibition in vivo at 30 mg/kg/day [23]: 55.3%
inhibition in vivo at 15 mg/kg/day [25]: 26.1%

logP [5]: -1.9
solubility [1]: soluble
logD [15]: 1.4
pKa at 5 µM [24]: 7.2
Structure (SMILES): Cc1c2c3cc(NC(=O)[C@@H]4CCCN4)ccc3nc-2n(C)c2ccccc12.Cl.Cl
inhibition in vivo at 30 mg/kg/day [3]: 37.9%
IC50 (KB): 420 nM
inhibition in vivo at 15 mg/kg/day [4]: 8.38%
IC50 (LoVo): 810 nM
inhibition in vivo at 15 mg/kg/day [6]: 42%
inhibition in vivo at 30 mg/kg/day [7]: 61.2%
selectivity ratio [2]: 5
inhibition in vivo at 15 mg/kg/day [8]: 24.6%
Activity (Mus musculus [9]): <= 15%
IC50 (MCF7): 820 nM
inhibition in vivo at 15 mg/kg/day [10]: 42.6%
Activity (Mus musculus [11]): <= 15%
inhibition in vivo at 30 mg/kg/day [12]: 41.1%
inhibition in vivo at 30 mg/kg/day [13]: 74%
Activity (Mus musculus [14]): Toxic
Activity (Mus musculus [16]): Toxic
IC50 (A549): 480 nM
inhibition in vivo at 15 mg/kg/day [17]: 47.7%
Activity (Mus musculus [18]): <= 15%
Activity (Mus musculus [20]): <= 15%
inhibition in vivo at 30 mg/kg/day [21]: 50%
Activity (Mus musculus [22]): <= 15%
inhibition in vivo at 30 mg/kg/day [23]: 75.8%
inhibition in vivo at 15 mg/kg/day [25]: 0%

Structure (SMILES): COc1cccc2c1C(=O)c1c(O)c3c(c(O)c1C2=O)C[C@@](O)(C(=O)CO)C[C@@H]3O[C@H]1C[C@H](N)[C@H](O)[C@H](C)O1 [DOXORUBICIN HYDROCHLORIDE]
IC50 (KB): 840 nM
IC50 (LoVo): 110 nM
IC50 (MCF7): 440 nM
